Screening results from PubChem.
CatL block = inhibitors of human cathepsin L, biochemical | Procathepsin L (Homo sapiens), P07711 | purified cathepsin L, fluorogenic substrate, fluorescence | inhibition, %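 (tested at 10 µM)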 | actives 0.17% (n = 58,000); in the data active = inhibition above about 45%;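 also: 0% = enzyme with no compound and 100% = no enzyme blank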
CatB inh = human cathepsin B inhibitors, primary screen, biochemical, fluorogenic substrate. P07858. purified cathepsin B, fluorescence. inhibition, %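 (tested at 10 µM)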. actives 0.1% (n = 63,000). AID 453, 2006; in the data active = inhibition above about 21%;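 also: 0% = enzyme with no compound and 100% = no enzyme blank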
AP complement = alternative complement pathway inhibitors, primary screen, biochemical, ELISA, human serum, orthogonally pooled compounds. LPS-coated ELISA, C3 deposition; tested in compound mixtures. inhibition, % at 5 µM. actives 0.08% (n = 62,000). AID 1235, 2008;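 active = inhibition above 30% in each of the two pooled mixtures holding the compound, so the lower value exceeds 30%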;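 also: 0% = serum in Mg-EGTA without compound and 100% = EDTA serum blank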
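Test system – human serum alternative complement pathway, C3 deposition on LPS-coated wells · Buffer or medium – diluted human serum in Mg2+-EGTA GVB++ · Compound dosing – 5 µM each compound, pools of ten, 50 µM per pool · Schedule – 1 h serum-compound exposure at 37 °C · Measured by – Anti-C3 ELISA, OD 450 nm · Read-out basis – percent inhibition of C3 deposition onto LPS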
CatB mix inh = cathepsin B inhibitors from pooled compounds, primary screen, biochemical, compound mixtures, AMC fluorescence; AID 488, 2006; Purified cathepsin B, AMC dipeptide fluorescence; inhibition, %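 (ten-compound pools at 5 µM per compound and 50 µM total)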; actives 0.06% (n = 62,000); in the data active = inhibition above about 22%, passing the limit was not always enough; inconclusive = no clear call, values can overlap the other calls;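 also: 0% = enzyme without compound and 100% = no enzyme blank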
Hsp90 inh = tumor Hsp90 inhibitors, primary screen, cell lysate, fluorescence polarization, NCI-N417 lysate. Heat shock protein HSP 90-alpha (Homo sapiens), P07900. Cy3B-geldanamycin FP displacement. inhibition, % at 30 µM. actives 0.35% (n = 64,000);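 active = inhibition above 50%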;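 also: 0% = tracer plus lysate wells and 100% = tracer alone without lysate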
CatS inh = inhibitors of human cathepsin S, biochemical, compound mixtures; recombinant cathepsin S, AMC dipeptide fluorescence, pooled mixtures; AID 501, 2006; actives 0.06% (n = 62,000); P25774; inhibition, %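 (tested at 5 µM per compound within 10-compound mixtures)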; in the data active = inhibition above about 32%, passing the limit was not always enough; inconclusive = no clear call, values can overlap the other calls;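 also: 0% = enzyme without compound and 100% = blank without enzyme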
Target sequence (P25774 115-331 limits assumed): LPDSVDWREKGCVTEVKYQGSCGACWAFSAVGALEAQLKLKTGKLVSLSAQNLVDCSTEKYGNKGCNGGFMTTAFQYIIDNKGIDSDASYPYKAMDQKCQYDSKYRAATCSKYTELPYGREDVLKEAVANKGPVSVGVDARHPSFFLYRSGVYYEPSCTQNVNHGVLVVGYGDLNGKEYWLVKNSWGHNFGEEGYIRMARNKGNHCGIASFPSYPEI
* = called active by the depositor; ? = inconclusive; nt = not tested or not shown. Sampled rows, rich in hits. Any-hit rate of the full collection: about 0.69%.

SMILES	CatL block	CatB inh	AP complement	CatB mix inh	Hsp90 inh	CatS inh
CCN(CC)CCCNC(=O)c1cc2c(=O)n(C)c3ccccc3c2n1C	-1.6	1.6	3.5	33.4	-2.3	?
N#Cc1c(N2CCCC2)nc(N)c2c(N)nc(N3CCCC3)cc12	18.4	45.4*	2.0	76.8*	76.8*	59.0*
CCN(C(=O)COc1cc(=O)n(CC)c2ccccc12)c1cccc(Cl)c1	3.4	25.0*	7.6	3.9	-5.2	6.4
CCN(C(=O)COc1cc(=O)n(CC)c2ccccc12)c1cc(Cl)ccc1OC	nt	2.7	9.6	0.8	-2.0	-1.7
CN(C)CCNC(=O)c1cc2c(=O)n(C)c3ccccc3c2n1C	17.3	2.5	7.3	1.8	-3.4	82.3*
CCCCN(CC)CCNC(=O)c1cc2c(=O)n(C)c3ccccc3c2n1C	-0.5	-1.1	17.4	2.5	-4.1	56.9*
CCN(CC)CCNC(=O)c1cc2c(=O)n(C)c3ccccc3c2n1C	23.1	8.2	-1.9	-2.0	-1.2	47.6*
COc1ccccc1N(CC(=O)Nc1cc(C)on1)S(=O)(=O)c1cccs1	6.5	-0.5	20.0	2.1	-3.8	2.7
CCOC(=O)N1CCC(N2Cc3cccc(C(=O)NCc4ccccn4)c3C2=O)CC1	8.3	1.7	9.6	0.6	-2.0	6.7
COCCNC(=O)c1cc2c(=O)n(C)c3ccccc3c2n1C	23.0	2.0	1.5	-2.0	-4.5	9.7
CCOC(=O)C1=C(C)NC(C)=C(C(=O)OC)C1c1cccc(Cl)c1Cl (configuration not stated)	3.1	33.5*	5.5	-7.6	-4.8	-1.9
CCn1c(C(=O)Nc2ccsc2C(=O)OC)cc2sc(Cl)cc21	nt	-3.9	16.2	4.0	-1.7	-0.7
CCOc1cccc(C2C(C#N)=C(N)Oc3cc(C)n(Cc4ccccn4)c(=O)c32)c1OCC (configuration not stated)	-2.0	7.7	11.7	-0.7	-1.7	-7.5
COc1cc(NCCCC(C)=O)c2ncccc2c1	nt	nt	nt	nt	3.7	nt
COc1ccc(OC)c(C2C(C#N)=C(N)Oc3cc(C)n(Cc4ccccn4)c(=O)c32)c1 (configuration not stated)	63.3*	1.7	nt	nt	-0.5	nt
O=c1[nH]c(=O)n([C@H]2C[C@H](O)[C@@H](CO)O2)cc1/C=C/Br	nt	nt	nt	nt	0.4	nt
O=C(OC1CCc2ccccc2C1=O)c1ccccc1O (configuration not stated)	-1.2	4.2	4.4	4.0	71.6*	-0.5
CN(C(=O)c1cnccn1)c1nnc(-c2cccnc2)s1	14.1	1.0	-1.1	-3.5	-1.2	-7.4
CC(=O)Oc1cccc2c1C(=O)c1c(OC(C)=O)cc(C(=O)O)cc1C2=O	18.8	4.8	0.6	5.8	101.8*	8.3
O=C1C(=O)N(CCCn2ccnc2)C(c2cccnc2)/C1=C(/O)c1ccccc1 (configuration not stated)	nt	4.5	-9.0	3.1	nt	15.2
O=S(=O)(c1cccc(-c2nnco2)c1)N1CCCC1	4.3	2.9	2.0	2.5	91.3*	9.0
O=S(=O)(c1cccc(-c2nnc(-c3ccc(Br)cc3)o2)c1)N1CCCCCC1	nt	2.0	9.3	3.8	nt	-5.0
